Measured values taken from ChEMBL document CHEMBL1687829, “Evaluation of hepatotoxicity with off-label oral-treatment doses of voriconazole for invasive fungal infections” (Antimicrob Agents Chemother, 2011).

Experiments:
Homo sapiens [1] = experiment: Hepatotoxicity in patient assessed as three times increase in upper limit of normal ALT level at 297.3 mg, po bid for 76.1 days; format: toxicity, organism-based; details: in vivo, 1826.4 h
How it was run: (§1)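 Retrospective cohort at one hospital, 2006–2008. Patients received ≥7 days of oral voriconazole treatment for possible, probable or proven invasive fungal infection, with baseline and follow-up liver enzymes available; prophylaxis use was excluded. Groups were fixed 200 mg twice daily (n = 25) or weight-based 4 mg/kg twice daily after day 1 (n = 84). Read-out was number (%) of patients with a value >5× baseline or >3× ULN.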

Homo sapiens [2] = experiment: Hepatotoxicity in patient assessed as five times increase in baseline […] level at 297.3 mg, po bid for 76.1 days; format: toxicity, organism-based; details: in vivo, 1826.4 h; how it was run: as §1
Homo sapiens [3] = experiment: Hepatotoxicity in patient assessed as five times increase in baseline ALT level at 297.3 mg, po bid for 76.1 days; format: toxicity, organism-based; details: in vivo, 1826.4 h; how it was run: as §1
Homo sapiens [4] = experiment: Hepatotoxicity in patient assessed as five times increase in baseline AST level at 297.3 mg, po bid for 76.1 days; format: toxicity, organism-based; details: in vivo, 1826.4 h; how it was run: as §1
Homo sapiens [5] = experiment: Toxicity in patients assessed as adverse event at 200 mg, po bid for 72 days; format: organism-based; details: in vivo, 1728 h
How it was run: (§2)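 Same retrospective cohort (fixed 200 mg twice daily, n = 25, versus weight-based oral dosing, n = 84; ≥7 days of treatment). The outcome was voriconazole discontinuation that the practitioner attributed to an adverse drug event, taken from the medical records. Counts and % per group were compared between groups.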

Homo sapiens [6] = experiment: Hepatotoxicity in patients assessed as five times increase in baseline bilirubin level at 200 mg, po bid for 72 days; format: toxicity, organism-based; details: in vivo, 1728 h; how it was run: as §1
Homo sapiens [7] = experiment: Hepatotoxicity in patients assessed as three times increase in upper limit of normal bilirubin level at 200 mg, po bid for 72 days; format: toxicity, organism-based; details: in vivo, 1728 h; how it was run: as §1
Homo sapiens [8] = experiment: Hepatotoxicity in patient assessed as five times increase in baseline AST level at 200 mg, po bid for 72 days; format: toxicity, organism-based; details: in vivo, 1728 h; how it was run: as §1
Homo sapiens [9] = experiment: Hepatotoxicity in patient assessed as five times increase in baseline ALT level at 200 mg, po bid for 72 days; format: toxicity, organism-based; details: in vivo, 1728 h; how it was run: as §1
Homo sapiens [10] = experiment: Hepatotoxicity in patient assessed as five times increase in baseline ALP level at 200 mg, po bid for 72 days; format: toxicity, organism-based; details: in vivo, 1728 h; how it was run: as §1
Homo sapiens [11] = experiment: Toxicity in patient assessed as visual disturbance at 297.3 mg, po bid for 76.1 days; format: organism-based; details: in vivo, 1826.4 h
How it was run: (§3)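 Retrospective chart review of the same cohort: adults on ≥7 days of oral voriconazole treatment, either fixed 200 mg twice daily (n = 25) or weight-based dosing (n = 84). Visual disturbances were taken from the medical records as a secondary adverse-event endpoint and given as number (%) of patients per group.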

Homo sapiens [12] = experiment: Toxicity in patient assessed as visual disturbance at 200 mg, po bid for 72 days; format: organism-based; details: in vivo, 1728 h; how it was run: as §3
Homo sapiens [13] = experiment: Hepatotoxicity in patient assessed as three times increase in upper limit of normal […] level at 297.3 mg, po bid for 76.1 days; format: toxicity, organism-based; details: in vivo, 1826.4 h; how it was run: as §1
Homo sapiens [14] = experiment: Hepatotoxicity in patient assessed as three times increase in upper limit of normal ALT level at 200 mg, po bid for 72 days; format: toxicity, organism-based; details: in vivo, 1728 h; how it was run: as §1
Homo sapiens [15] = experiment: Hepatotoxicity in patient assessed as three times increase in upper limit of normal AST level at 200 mg, po bid for 72 days; format: toxicity, organism-based; details: in vivo, 1728 h; how it was run: as §1
Homo sapiens [16] = experiment: Hepatotoxicity in patient assessed as three times increase in upper limit of normal AST level at 297.3 mg, po bid for 76.1 days; format: toxicity, organism-based; details: in vivo, 1826.4 h; how it was run: as §1
Homo sapiens [17] = experiment: Hepatotoxicity in patients assessed as five times increase in baseline bilirubin level at 297.3 mg, po bid for 76.1 days; format: toxicity, organism-based; details: in vivo, 1826.4 h; how it was run: as §1
Homo sapiens [18] = experiment: Hepatotoxicity in patients assessed as three times increase in upper limit of normal bilirubin level at 297.3 mg, po bid for 76.1 days; format: toxicity, organism-based; details: in vivo, 1826.4 h; how it was run: as §1
Homo sapiens [19] = experiment: Hepatotoxicity in patient assessed as three times increase in upper limit of normal […] level at 200 mg, po bid for 72 days; format: toxicity, organism-based; details: in vivo, 1728 h; how it was run: as §1
Homo sapiens [20] = experiment: Toxicity in patients assessed as adverse event at 297.3 mg, po bid for 76.1 days; format: organism-based; details: in vivo, 1826.4 h; how it was run: as §2

**Q.** What does the source list for `C[C@@H](c1ncncc1F)[C@](O)(Cn1cncn1)c1ccc(F)cc1F` [VORICONAZOLE]?
**A.** Activity (Homo sapiens [1]): 15.5%; Activity (Homo sapiens [2]): 3.6%; Activity (Homo sapiens [3]): 13.1%; Activity (Homo sapiens [4]): 15.5%; Activity (Homo sapiens [5]): 0%; Activity (Homo sapiens [6]): 12%; Activity (Homo sapiens [7]): 16%; Activity (Homo sapiens [8]): 12%; Activity (Homo sapiens [9]): 24%; Activity (Homo sapiens [10]): 4%; Activity (Homo sapiens [11]): 3.6%; Activity (Homo sapiens [12]): 4%; Activity (Homo sapiens [13]): 11.9%; Activity (Homo sapiens [14]): 12%; Activity (Homo sapiens [15]): 16%; Activity (Homo sapiens [16]): 20.2%; Activity (Homo sapiens [17]): 3.6%; Activity (Homo sapiens [18]): 6%; Activity (Homo sapiens [19]): 32%; Activity (Homo sapiens [20]): 16.9%
